Experimental data: ChEMBL document CHEMBL1130239, “Synthesis and evaluation of (S)-4-(3-(2'-[11C]isopropylamino)-2-hydroxypropoxy) -2H-benzimidazol -2-one ((S)-[11C]CGP 12388) and (S)-4-(3-((1'-[18F]-fluoroisopropyl)amino)-2-hydroxypropoxy) -2H- benzimidazol-2-one ((S)-[18F]fluoro-CGP 12388) for visualization of beta-adrenoceptors with positron …” (J Med Chem, 1997)

Tests used:
[1] = organism: Rattus norvegicus; assay: Biodistribution of [18]Fluoro-CGP 12388 (10 minutes post injection) in trachea of male wistar rats; assay type: ADME, organism-based; settings: in vivo
In short: (§1)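 Pentobarbital-anesthetized (60 mg/kg ip) male Wistar rats (200 ± 20 g) received iv saline (n = 4) or 500 μg (±)-propranolol (n = 4) <1 min before 2 MBq (30 pmol) tracer in 0.3 mL. They were killed by heart extirpation at 10 or 60 min. Plasma came from blood centrifuged 3 min at 1000g. Tissue counts are expressed as DAR, mean ± SD.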

[2] = organism: Rattus norvegicus; assay: Biodistribution of [18]Fluoro-CGP 12388 (10 minutes post injection) in lung of male wistar rats; assay type: ADME, organism-based; settings: in vivo; in short: as §1
[3] = organism: Rattus norvegicus; assay: Biodistribution of [18]Fluoro-CGP 12388 (10 minutes post injection) in plasma of male wistar rats; assay type: ADME, organism-based; settings: in vivo; in short: as §1
[4] = Partition coefficient (logP); assay type: physicochemical; settings: octanol/water
In short: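 50-100 μCi of tracer in 0.1 M phosphate buffer pH 7.4 (5 mL) plus n-octanol (5 mL). Shaken vigorously for 30 min at 37 °C, five mixtures. 100 μL of each layer gamma-counted. log P from the octanol/water count ratio, n = 5. A calculated value was also obtained with Pallas 1.2.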

[5] = organism: Rattus norvegicus; assay: Biodistribution of [18]Fluoro-CGP 12388 (60 minutes post injection) in muscle of male wistar rats; assay type: ADME, organism-based, Muscle tissue; settings: in vivo, 1 h
In short: (§2)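 Male Wistar rats (200 ± 20 g) under ip pentobarbital (60 mg/kg). Saline given iv <1 min before tracer (controls, n = 4). Tracer (2 MBq, 30 pmol) injected iv in 0.3 mL. Rats killed by heart extirpation at 60 min and tissues dissected; plasma taken by centrifugation (3 min, 1000g). Uptake given as DAR, (cpm/g tissue)/(injected cpm/body weight g), mean ± SD.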

[6] = organism: Rattus norvegicus; assay: Biodistribution of [18]Fluoro-CGP 12388 (10 minutes post injection) in muscle of male wistar rats; assay type: ADME, organism-based, Muscle tissue; settings: in vivo; in short: as §1
[7] = organism: Rattus norvegicus; assay: Biodistribution of [18]Fluoro-CGP 12388 (10 minutes post injection) in spleen of male wistar rats; assay type: ADME, organism-based; settings: in vivo; in short: as §1
[8] = organism: Rattus norvegicus; assay: Biodistribution of [18]Fluoro-CGP 12388 (10 minutes post injection) in intestine of male wistar rats; assay type: ADME, organism-based; settings: in vivo; in short: as §1
[9] = organism: Rattus norvegicus; assay: Biodistribution of [18]Fluoro-CGP 12388 (10 minutes post injection) in liver of male wistar rats; assay type: ADME, organism-based; settings: in vivo; in short: as §1
[10] = organism: Rattus norvegicus; assay: Biodistribution of [18]Fluoro-CGP 12388 (60 minutes post injection) in plasma of male wistar rats; assay type: ADME, organism-based; settings: in vivo, 1 h; in short: as §2
[11] = organism: Rattus norvegicus; assay: Biodistribution of [18]Fluoro-CGP 12388 (10 minutes post injection) in kidney of male wistar rats; assay type: ADME, organism-based; settings: in vivo; in short: as §1
[12] = organism: Rattus norvegicus; assay: Biodistribution of [18]Fluoro-CGP 12388 (60 minutes post injection) in bone of male wistar rats; assay type: ADME, organism-based, Bone element; settings: in vivo, 1 h; in short: as §1
[13] = organism: Rattus norvegicus; assay: Biodistribution of [18]Fluoro-CGP 12388 (60 minutes post injection) in red blood cells of male wistar rats; assay type: ADME, organism-based; settings: in vivo, 1 h; in short: as §2
[14] = organism: Rattus norvegicus; assay: Biodistribution of [18]Fluoro-CGP 12388 (60 minutes post injection) in trachea of male wistar rats; assay type: ADME, organism-based; settings: in vivo, 1 h; in short: as §2
[15] = organism: Rattus norvegicus; assay: Biodistribution of {18]Fluoro-CGP 12388 (60 minutes post injection) in liver of male wistar rats; assay type: ADME, organism-based; settings: in vivo, 1 h; in short: as §2
[16] = organism: Rattus norvegicus; assay: Biodistribution of [18]Fluoro-CGP 12388 (60 minutes post injection) in fat of male wistar rats; assay type: ADME, organism-based, Adipose tissue; settings: in vivo, 1 h; in short: as §1
[17] = organism: Rattus norvegicus; assay: Biodistribution of [18]Fluoro-CGP 12388 (60 minutes post injection) in cerebellum of male wistar rats; assay type: ADME, organism-based; settings: in vivo, 1 h; in short: as §1
[18] = organism: Rattus norvegicus; assay: Biodistribution of [18]Fluoro-CGP 12388 (60 minutes post injection) in intestine of male wistar rats; assay type: ADME, organism-based; settings: in vivo, 1 h; in short: as §1
[19] = organism: Rattus norvegicus; assay: Biodistribution of [18]Fluoro-CGP 12388 (10 minutes post injection) in fat of male wistar rats; assay type: ADME, organism-based, Adipose tissue; settings: in vivo; in short: as §1
[20] = organism: Rattus norvegicus; assay: Biodistribution of [18]Fluoro-CGP 12388 (10 minutes post injection) in bone of male wistar rats; assay type: ADME, organism-based, Bone element; settings: in vivo; in short: as §1
[21] = organism: Rattus norvegicus; assay: Biodistribution of [18]Fluoro-CGP 12388 (60 minutes post injection) in kidney of male wistar rats; assay type: ADME, organism-based; settings: in vivo, 1 h; in short: as §1
[22] = organism: Rattus norvegicus; assay: Biodistribution of [18]Fluoro-CGP 12388 (60 minutes post injection) in heart of male wistar rats; assay type: ADME, organism-based; settings: in vivo, 1 h; in short: as §1
[23] = organism: Rattus norvegicus; assay: Biodistribution of [18]Fluoro-CGP 12388 (60 minutes post injection) in spleen of male wistar rats; assay type: ADME, organism-based; settings: in vivo, 1 h; in short: as §2
[24] = organism: Rattus norvegicus; assay: Biodistribution of [18]Fluoro-CGP 12388 (10 minutes post injection) in red blood cells of male wistar rats; assay type: ADME, organism-based; settings: in vivo; in short: as §1
[25] = organism: Rattus norvegicus; assay: Biodistribution of [18]Fluoro-CGP 12388 (60 minutes post injection) in cortex of male wistar rats; assay type: ADME, organism-based; settings: in vivo, 1 h; in short: as §1
[26] = organism: Rattus norvegicus; assay: Biodistribution of [18]Fluoro-CGP 12388 (10 minutes post injection) in heart of male wistar rats; assay type: ADME, organism-based; settings: in vivo; in short: as §1
[27] = organism: Rattus norvegicus; assay: Biodistribution of [18]Fluoro-CGP 12388 (10 minutes post injection) in cortex of male wistar rats; assay type: ADME, organism-based; settings: in vivo; in short: as §1
[28] = organism: Rattus norvegicus; assay: Biodistribution of [18]Fluoro-CGP 12388 (60 minutes post injection) in lung of male wistar rats; assay type: ADME, organism-based; settings: in vivo, 1 h; in short: as §1
[29] = organism: Rattus norvegicus; assay: Biodistribution of [18]Fluoro-CGP 12388 (10 minutes post injection) in cerebellum of male wistar rats; assay type: ADME, organism-based; settings: in vivo; in short: as §1

`CC(C[18F])NC[C@H](O)COc1cccc2[nH]c(O)nc12` (some centres undefined) gave a DAR [1] of 0.7, a DAR [2] of 1.37 and a DAR [3] of 0.51. The logP [4] was 0.44, the DAR [5] was 0.3 and the DAR [6] was 0.42. The DAR [7] was 1.17, the DAR [8] was 1.52 and the DAR [9] was 1.62. The DAR [10] was 0.35, the DAR [11] was 7.93 and the DAR [12] was 0.41. The DAR [13] was 0.39, the DAR [14] was 0.37 and the DAR [15] was 0.64. It also gave a DAR [16] of 0.07, a DAR [17] of 0.12 and a DAR [18] of 0.87. The DAR [19] was 0.53, the DAR [20] was 0.39 and the DAR [21] was 0.91. For the same compound, the DAR [22] was 0.46, the DAR [23] was 0.41 and the DAR [24] was 0.57. The DAR [25] was 0.12, the DAR [26] was 1.09 and the DAR [27] was 0.13. For the same compound, the DAR [28] was 0.59 and the DAR [29] was 0.17.
